This note sets out measurements from ChEMBL document CHEMBL1139543, “Antineoplastic agents. 445. Synthesis and evaluation of structural modifications of (Z)- and (E)-combretastatin A-41” (J Med Chem, 2005).

In brackets after ≈: the same amount, converted by molar mass.

For one test, the system named is FaDu. The experiment in a line: Growth inhibition against human pharynx FADU cell line. The class given is functional.
Conditions: not given
Broadly, the GI50 is the concentration giving 50% growth inhibition. Read a high GI50 as less potent growth inhibition. The compound `COc1ccc(/C=C\c2cc(OC)c(OC)c(OC)c2)cc1OCCCO` returned a GI50 of 0.63 µg/mL (≈ 1.68 µM).
Regarding `COc1ccc(/C=C\c2cc(OC)c(OC)c(OC)c2)cc1OP(=O)([O-])[O-].[Na+].[Na+]` [FOSBRETABULIN DISODIUM], it took 0.00045 µg/mL to inhibit growth by half (GI50).
The compound `COc1ccc(/C=C\c2cc(OC)c(OC)c(OC)c2)cc1N(C)C` displayed a GI50 of 0.09 µg/mL (≈ 0.262 µM).
Turning to `COc1ccc(/C=C\c2cc(OC)c(OC)c(OC)c2)cc1OCC[N+](C)(C)C.[I-]`, the GI50 was determined as 0.24 µg/mL. Compared with the last compound, the GI50 is about 2.7-fold higher.
Regarding `COc1ccc(/C=C/c2cc(OC)c(O)c(OC)c2)cc1O`, growth was halved (GI50) at 3.2 µg/mL (≈ 10.6 µM).

The test system of a further test is NCI-H460. Description: Growth inhibition against human lung-NSC NCI-H460 cell line. Format: functional.
Conditions: not given
Compound `COc1ccc(/C=C\c2cc(OC)c(OC)c(OC)c2)cc1OCCCO` showed a GI50 of 0.37 µg/mL (≈ 0.988 µM).
As for `COc1ccc(/C=C\c2cc(OC)c(OC)c(OC)c2)cc1OP(=O)([O-])[O-].[Na+].[Na+]` [FOSBRETABULIN DISODIUM], growth was halved (GI50) at 0.00035 µg/mL.
Turning to `COc1ccc(/C=C\c2cc(OC)c(OC)c(OC)c2)cc1N(C)C`, halving of growth (GI50) required 0.4 µg/mL (≈ 1.16 µM). This GI50 is about 1100-fold higher than that of the compound before.
On the same count and under the same terms, then `COc1ccc(/C=C\c2cc(OC)c(OC)c(OC)c2)cc1OCC[N+](C)(C)C.[I-]`, with 0.36 µg/mL; and `COc1ccc(/C=C/c2cc(OC)c(O)c(OC)c2)cc1O`, with 4.9 µg/mL (≈ 16.2 µM).

The next test concerns DU-145. Description: Growth inhibition against human prostate cell line (DU-145). Format: functional.
Conditions: not given
As to `COc1ccc(/C=C\c2cc(OC)c(OC)c(OC)c2)cc1OCCCO`, growth was halved (GI50) at 0.43 µg/mL (≈ 1.15 µM).
As for `COc1ccc(/C=C\c2cc(OC)c(OC)c(OC)c2)cc1OP(=O)([O-])[O-].[Na+].[Na+]` [FOSBRETABULIN DISODIUM], the GI50 stood at 0.00072 µg/mL.
As to `COc1ccc(/C=C\c2cc(OC)c(OC)c(OC)c2)cc1N(C)C`, the GI50 is 0.11 µg/mL (≈ 0.32 µM).
The compound `COc1ccc(/C=C\c2cc(OC)c(OC)c(OC)c2)cc1OCC[N+](C)(C)C.[I-]` came in with a GI50 of 0.33 µg/mL.
`COc1ccc(/C=C/c2cc(OC)c(O)c(OC)c2)cc1O`: the GI50 is 6.3 µg/mL (≈ 20.8 µM).

A further test deals with SW-1736. Description: Growth inhibition against human thyroid cell line( SW 1736). The class given is functional.
Conditions: not given
For the compound `COc1ccc(/C=C\c2cc(OC)c(OC)c(OC)c2)cc1OCCCO`, the concentration for 50% growth inhibition (GI50) was found to be 0.38 µg/mL (≈ 1.01 µM).
Regarding `COc1ccc(/C=C\c2cc(OC)c(OC)c(OC)c2)cc1OP(=O)([O-])[O-].[Na+].[Na+]` [FOSBRETABULIN DISODIUM], the GI50 is 0.00061 µg/mL. This GI50 is about 620-fold lower than that of the compound before.
For `COc1ccc(/C=C\c2cc(OC)c(OC)c(OC)c2)cc1N(C)C`, the GI50 is 0.8 µg/mL (≈ 2.33 µM).
With `COc1ccc(/C=C\c2cc(OC)c(OC)c(OC)c2)cc1OCC[N+](C)(C)C.[I-]`, the GI50 was 0.1 µg/mL. Against the preceding compound, the GI50 is about 8-fold lower.
Still for that read-out and setting: then `COc1ccc(/C=C/c2cc(OC)c(O)c(OC)c2)cc1O`, with above 10 µg/mL.

The next test has as its system Staphylococcus aureus. The experiment in a line: Minimum inhibitory concentration against Staphylococcus aureus was determined in the disk diffusion assay; value ranges from 25-50 ug/disk.
Conditions: not given
The class given is functional. (In general: A growth-free zone around the sample is the usual read-out of agar diffusion tests.)
On to `COc1ccc(/C=C\c2cc(OC)c(OC)c(OC)c2)cc1OCC[N+](C)(C)C.[I-]`, for which the MIC amounted to 50 ug/disk.

Another test deals with Neisseria gonorrhoeae. Description: Minimum inhibitory concentration against Neisseria gonorrhoeae was determined in the disk diffusion assay; value ranges from 50-100 ug/disk. Format: functional.
Conditions: not given
Take `COc1ccc(/C=C\c2cc(OC)c(OC)c(OC)c2)cc1OCCCO`: the MIC was 100 ug/disk.

For the next test, the system named is Neisseria gonorrhoeae. Description: Minimum inhibitory concentration against Neisseria gonorrhoeae was determined in the disk diffusion assay; value ranges from 12.5-25 ug/disk.
Conditions: not given
The class given is functional.
For `COc1ccc(/C=C/c2cc(OC)c(O)c(OC)c2)cc1O`, the MIC is reported as 25 ug/disk.

The test system of a further test is Cryptococcus neoformans. The experiment in a line: Minimum inhibitory concentration against Cryptococcus neoformans was determined in the disk diffusion assay; value ranges from 6.25-12.5 ug/disk. The class given is functional.
Conditions: not given
Take `COc1ccc(/C=C/c2cc(OC)c(O)c(OC)c2)cc1O`: the MIC is listed as 12.5 ug/disk.

For another test, the system named is Streptococcus pneumoniae. Description: Minimum inhibitory concentration against Streptococcus pneumoniae was determined in the disk diffusion assay; value ranges from 50-100 ug/disk. Format: functional.
Conditions: not given
In turn, `COc1ccc(/C=C\c2cc(OC)c(OC)c(OC)c2)cc1OCC[N+](C)(C)C.[I-]` had an MIC of 100 ug/disk.

The subject of the next test is P388. Description: Effective dose against murine P388 leukemia cell line. The class given is functional. The settings on record: Mus musculus, read-out: ED50 (the source's name).
As for `COc1ccc(/C=C\c2cc(OC)c(OC)c(OC)c2)cc1OCCCO`, the EC50 was 0.63 µg/mL (≈ 1.68 µM).
With `COc1ccc(/C=C\c2cc(OC)c(OC)c(OC)c2)cc1OP(=O)([O-])[O-].[Na+].[Na+]` [FOSBRETABULIN DISODIUM], the EC50 turned out to be 0.0029 µg/mL.
`COc1ccc(/C=C\c2cc(OC)c(OC)c(OC)c2)cc1N(C)C`: the EC50 came to 0.9 µg/mL (≈ 2.62 µM).
On the same count and under the same terms, the value for `COc1ccc(/C=C\c2cc(OC)c(OC)c(OC)c2)cc1OCC[N+](C)(C)C.[I-]` was 1.94 µg/mL; that for `COc1ccc(/C=C/c2cc(OC)c(O)c(OC)c2)cc1O` was 4.49 µg/mL (≈ 14.9 µM).

A further test deals with Tubulin beta-1 chain (Homo sapiens, UniProt Q9H4B7). Description: Inhibition of tubulin polymerization upon incubation for 20 min at 30 degree C.
Chain of Tubulin beta-1 chain (Q9H4B7 whole entry): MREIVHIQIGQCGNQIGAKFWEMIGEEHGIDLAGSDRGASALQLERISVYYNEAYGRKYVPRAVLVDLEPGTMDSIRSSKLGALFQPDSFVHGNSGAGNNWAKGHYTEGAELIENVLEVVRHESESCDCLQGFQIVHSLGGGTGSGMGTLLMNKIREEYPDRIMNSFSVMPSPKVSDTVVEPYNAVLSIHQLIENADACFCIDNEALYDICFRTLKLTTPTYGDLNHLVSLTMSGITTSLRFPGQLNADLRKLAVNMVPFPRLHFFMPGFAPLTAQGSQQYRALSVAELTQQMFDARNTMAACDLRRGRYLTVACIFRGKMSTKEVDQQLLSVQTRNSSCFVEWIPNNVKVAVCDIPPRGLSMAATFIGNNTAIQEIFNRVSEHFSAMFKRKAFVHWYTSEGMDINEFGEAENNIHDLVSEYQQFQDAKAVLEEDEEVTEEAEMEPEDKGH
Conditions: not given
The method in brief: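 Purified tubulin at 10 µM (1.0 mg/mL) in 0.8 M monosodium glutamate, pH 6.6, with 4% (v/v) DMSO and varying compound concentrations. Preincubated 15 min at 37 °C, chilled on ice, then GTP (0.4 mM) added. Warmed from 0 °C to 30 °C, and assembly followed 20 min by turbidity at 350 nm. IC50 interpolated; at least two determinations; SD reported.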
For orientation: IC50 means the concentration that inhibits the measured activity by half. A high value points to weaker potency in that assay. In turn, `COc1ccc(/C=C\c2cc(OC)c(OC)c(OC)c2)cc1OCCCO` showed an IC50 of 6.5 µM.
Still for that read-out and setting: then `COc1ccc(/C=C/c2cc(OC)c(O)c(OC)c2)cc1O`, with 14 µM.

Another test has as its system Candida albicans. The experiment in a line: Minimum inhibitory concentration against Candida albicans was determined in the disk diffusion assay; value ranges from 25-50 ug/disk. The class given is functional.
Conditions: not given
The method in brief:
(§1)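 Disk diffusion on Sabouraud Dextrose Agar. MIC taken as the lowest drug amount giving a clear zone of growth inhibition.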
In turn, `COc1ccc(/C=C\c2cc(OC)c(OC)c(OC)c2)cc1OCC[N+](C)(C)C.[I-]` displayed an MIC of 50 ug/disk.

The test system of the next test is Candida albicans. The experiment in a line: Minimum inhibitory concentration against Candida albicans was determined in the disk diffusion assay; value ranges from 50-100 ug/disk. The class given is functional.
Conditions: not given
The method in brief:
as §1
Take `COc1ccc(/C=C/c2cc(OC)c(O)c(OC)c2)cc1O`: the MIC turned out to be 100 ug/disk.

The subject of a further test is SK-N-SH. The experiment in a line: Growth inhibition against human neuroblastoma cell line (SK-N-SH). Format: functional.
Conditions: not given
`COc1ccc(/C=C\c2cc(OC)c(OC)c(OC)c2)cc1OCCCO` had a GI50 of 0.18 µg/mL (≈ 0.481 µM).
On to `COc1ccc(/C=C\c2cc(OC)c(OC)c(OC)c2)cc1OP(=O)([O-])[O-].[Na+].[Na+]` [FOSBRETABULIN DISODIUM], for which the concentration for 50% growth inhibition (GI50) came to 0.00025 µg/mL.
`COc1ccc(/C=C\c2cc(OC)c(OC)c(OC)c2)cc1N(C)C` showed a GI50 of 0.01 µg/mL (≈ 0.0291 µM).
As for `COc1ccc(/C=C\c2cc(OC)c(OC)c(OC)c2)cc1OCC[N+](C)(C)C.[I-]`, the GI50 is 0.28 µg/mL.
As to `COc1ccc(/C=C/c2cc(OC)c(O)c(OC)c2)cc1O`, the GI50 is 5.5 µg/mL (≈ 18.2 µM).

A further test has as its system BXPC-3. Description: Growth inhibition against human pancreas carcinoma cell line (BxPC-3). Format: functional.
Conditions: not given
As for `COc1ccc(/C=C\c2cc(OC)c(OC)c(OC)c2)cc1OCCCO`, halving of growth (GI50) required 0.26 µg/mL (≈ 0.694 µM).
Consider `COc1ccc(/C=C\c2cc(OC)c(OC)c(OC)c2)cc1OP(=O)([O-])[O-].[Na+].[Na+]` [FOSBRETABULIN DISODIUM], for which the GI50 came out at 0.23 µg/mL.
With `COc1ccc(/C=C\c2cc(OC)c(OC)c(OC)c2)cc1N(C)C`, the GI50 was determined as 0.015 µg/mL (≈ 0.0437 µM).
On the same count and under the same terms, the value for `COc1ccc(/C=C\c2cc(OC)c(OC)c(OC)c2)cc1OCC[N+](C)(C)C.[I-]` was 37.2 µg/mL; that for `COc1ccc(/C=C/c2cc(OC)c(O)c(OC)c2)cc1O` was 5 µg/mL (≈ 16.5 µM).

In a further test the test system is Micrococcus luteus. Description: Minimum inhibitory concentration against Micrococcus luteus was determined in the disk diffusion assay; value ranges from 12.5-25 ug/disk.
Conditions: not given
Turning to `COc1ccc(/C=C\c2cc(OC)c(OC)c(OC)c2)cc1OCC[N+](C)(C)C.[I-]`, the MIC was found to be 25 ug/disk.
